According to ChEMBL document CHEMBL4834402, “Discovery of TAK-981, a First-in-Class Inhibitor of SUMO-Activating Enzyme for the Treatment of Cancer” (J Med Chem, 2021):

Tests used:
SUMO-activating enzyme [1] = target: T1, SUMO-activating enzyme (Homo sapiens, UniProt Q9UBT2); assay: Inhibition of recombinant SAE (unknown origin) assessed as reduction in transfer of SUMO1 to UBC9 using SUMO1 as a substrate in presence of ATP at Km concentration by HTRF assay; format: protein-complex assay
Summary of the method: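 HTRF transthiolation assay measuring transfer of SUMO1 to UBC9, the E2 for SAE.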

NEDD8 activating enzyme = target: T2, NEDD8 activating enzyme (Homo sapiens, UniProt Q8TBC4); assay: Inhibition of recombinant NAE (unknown origin) in presence of ATP at Km concentration by HTRF assay; format: protein-complex assay
T2 sequence (Q8TBC4 whole entry): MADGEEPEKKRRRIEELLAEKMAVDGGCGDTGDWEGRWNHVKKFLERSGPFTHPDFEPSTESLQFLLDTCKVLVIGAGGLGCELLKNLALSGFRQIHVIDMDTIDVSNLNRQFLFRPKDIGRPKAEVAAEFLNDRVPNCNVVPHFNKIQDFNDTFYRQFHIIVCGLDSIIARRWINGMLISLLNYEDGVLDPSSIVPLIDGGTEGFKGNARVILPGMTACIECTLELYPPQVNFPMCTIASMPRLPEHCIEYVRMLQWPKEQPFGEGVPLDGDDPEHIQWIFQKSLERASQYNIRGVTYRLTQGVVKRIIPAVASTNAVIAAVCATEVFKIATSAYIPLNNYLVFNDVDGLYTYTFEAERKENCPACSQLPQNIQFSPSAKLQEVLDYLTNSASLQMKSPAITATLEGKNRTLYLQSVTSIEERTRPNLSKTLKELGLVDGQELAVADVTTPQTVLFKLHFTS
T2 sequence (Q13564 whole entry): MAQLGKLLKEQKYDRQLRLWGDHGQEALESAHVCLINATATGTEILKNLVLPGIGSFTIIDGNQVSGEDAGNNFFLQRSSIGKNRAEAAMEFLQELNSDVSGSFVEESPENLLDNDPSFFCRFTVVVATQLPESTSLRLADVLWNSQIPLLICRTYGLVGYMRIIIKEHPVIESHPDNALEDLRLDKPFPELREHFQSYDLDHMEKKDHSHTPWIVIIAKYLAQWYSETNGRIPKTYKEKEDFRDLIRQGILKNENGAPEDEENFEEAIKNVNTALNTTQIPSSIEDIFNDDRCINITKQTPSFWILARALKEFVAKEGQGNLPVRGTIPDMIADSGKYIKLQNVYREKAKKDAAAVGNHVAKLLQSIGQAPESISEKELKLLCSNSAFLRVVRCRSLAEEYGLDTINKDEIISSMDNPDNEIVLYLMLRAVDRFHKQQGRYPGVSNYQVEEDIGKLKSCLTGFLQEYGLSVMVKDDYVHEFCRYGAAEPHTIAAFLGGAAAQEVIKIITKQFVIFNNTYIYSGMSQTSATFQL

SUMO-activating enzyme [2] = target: T1, SUMO-activating enzyme; assay: Inhibition of SAE in human HCT116 cells assessed as redistribution of SUMO2/3 proteins from nucleus to cytosol preincubated for 2 hrs followed by compound washout and measured immediately by immunofluorescence assay; format: cell-based, HCT-116
Summary of the method: (§1)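 Washout format of the SUMO2/3 immunofluorescence assay in HCT116 cells. Cells were exposed to a range of concentrations for 2 h, then washed free of compound.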

[3] = Inhibition of recombinant UAE (unknown origin) in presence of ATP at Km concentration by HTRF assay; parameters: species or system Homo sapiens
SUMO-activating enzyme [4] = target: T1, SUMO-activating enzyme; assay: Inhibition of SAE in human HCT116 cells assessed as reduction in redistribution of SUMO2/3 proteins from nucleus to cytosol incubated for 4 hrs by immunofluorescence assay; format: cell-based, HCT-116
Summary of the method: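 HCT-116 cells exposed to compound across a concentration range for 4 h, then stained with anti-SUMO2/3 monoclonal antibody. Automated imaging scored the nuclear (inner) to cytoplasmic (outer) SUMO2/3 ratio. IC50 taken from the dose response.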

SUMO-activating enzyme [5] = target: T1, SUMO-activating enzyme; assay: Inhibition of SAE in human HCT116 cells assessed as redistribution of SUMO2/3 proteins from nucleus to cytosol preincubated for 2 hrs followed by compound washout and measured after 8 hrs by immunofluorescence assay; format: cell-based, HCT-116; summary of the method: as §1

T1 sequence (Q9UBE0 whole entry): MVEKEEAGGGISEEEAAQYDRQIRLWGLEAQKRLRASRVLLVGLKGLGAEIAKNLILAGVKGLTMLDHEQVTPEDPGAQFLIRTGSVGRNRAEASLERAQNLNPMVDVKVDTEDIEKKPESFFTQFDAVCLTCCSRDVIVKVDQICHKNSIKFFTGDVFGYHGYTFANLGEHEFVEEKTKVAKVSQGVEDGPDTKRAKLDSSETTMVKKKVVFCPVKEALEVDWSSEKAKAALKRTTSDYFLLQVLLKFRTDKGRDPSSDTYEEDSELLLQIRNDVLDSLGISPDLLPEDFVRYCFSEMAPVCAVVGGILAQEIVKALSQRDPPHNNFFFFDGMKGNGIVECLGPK
T1 sequence (Q9UBT2 whole entry): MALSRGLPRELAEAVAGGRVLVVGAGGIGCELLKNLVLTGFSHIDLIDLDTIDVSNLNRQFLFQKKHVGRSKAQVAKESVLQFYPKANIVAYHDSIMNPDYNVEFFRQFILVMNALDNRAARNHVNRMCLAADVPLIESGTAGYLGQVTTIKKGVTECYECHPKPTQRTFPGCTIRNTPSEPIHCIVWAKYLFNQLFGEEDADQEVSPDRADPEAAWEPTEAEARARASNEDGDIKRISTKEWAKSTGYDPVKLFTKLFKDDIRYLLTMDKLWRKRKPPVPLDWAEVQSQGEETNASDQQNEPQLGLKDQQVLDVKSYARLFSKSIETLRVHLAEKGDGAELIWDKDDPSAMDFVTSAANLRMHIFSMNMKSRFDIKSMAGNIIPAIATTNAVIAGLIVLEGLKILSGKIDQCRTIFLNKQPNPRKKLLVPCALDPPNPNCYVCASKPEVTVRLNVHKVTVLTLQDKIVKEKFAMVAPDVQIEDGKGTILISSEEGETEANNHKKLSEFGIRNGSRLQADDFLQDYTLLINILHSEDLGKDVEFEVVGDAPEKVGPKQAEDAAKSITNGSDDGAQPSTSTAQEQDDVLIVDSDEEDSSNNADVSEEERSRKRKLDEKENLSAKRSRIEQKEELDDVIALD

Row | Compound | IC50 (SUMO-activating enzyme [1]) [nM] | IC50 (NEDD8 activating enzyme) [nM] | IC50 (SUMO-activating enzyme [2]) [nM] | IC50 [3] [nM] | IC50 (SUMO-activating enzyme [4]) [nM] | IC50 (SUMO-activating enzyme [5]) [nM]
1 | NS(=O)(=O)OC[C@H]1C[C@@H](Nc2ncncc2C(=O)c2cc(C3NCCc4ccc(Cl)cc43)cs2)C[C@@H]1O (stereo not given in full) | 0.8 | > 1000 | 167 | > 1000 | 27 | 142
2 | NS(=O)(=O)OC[C@H]1C[C@@H](Nc2ncncc2C(=O)c2cc(C3NCCc4ccccc43)cs2)C[C@@H]1O (stereo not given in full) | 1 | > 1000 | 365 | > 1000 | 78 | 503
3 | NS(=O)(=O)OC[C@H]1C[C@@H](Nc2ncncc2C(=O)c2cc(C3OCCc4ccc(Cl)cc43)cs2)C[C@@H]1O (stereo not given in full) | 0.5 | 450 | 7 | > 1000 | 8 | 22
4 | NS(=O)(=O)OC[C@H]1C[C@@H](Nc2ncncc2C(=O)c2cc(C(O)c3cccc(Cl)n3)c(Cl)s2)C[C@@H]1O (stereo not given in full) | 0.2 | 340 | 16 | > 1000 | 14 | 142
5 | NS(=O)(=O)OC[C@H]1C[C@@H](Nc2ncncc2C(=O)c2cc(C(O)c3cccc(Cl)c3)cs2)C[C@@H]1O (stereo in doubt; 30) | 1 | 114 | 1210 | > 1000 | 660 | > 10000
